Drawing on ChEMBL document CHEMBL1121745, “New dimeric analogues of ethidium; synthesis, interaction with DNA, and antitumor activity” (J Med Chem, 1981), this text covers T/C and IC50 for seven compounds.

The test system of experiment [1] is P388. Description: Antitumor activity in mice against leukemia P388 cells at 1.4 uM/kg was expressed as ratio of average survival time. The format is functional, Mus musculus.
The subject of experiment [2] is L1210. Description: Inhibition of incorporation of tritiated uridine in the RNA of actively growing L1210 cells. As to conditions: Mus musculus.
Experiment [3] concerns P388. Description: Antitumor activity in mice against leukemia P388 cells at 4.5 umol/kg. The format is functional, Mus musculus. The method, boiled down: (§1)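 Mice bearing P388 leukemia were tested under NCI protocols, with doses given in µmol/kg. Toxicity was evaluated on day 5. Efficacy is reported as T/C, the mean survival time of treated mice divided by that of untreated controls, ×100. Values are usually the average of two tests. A T/C above 120 was taken as activity.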

The test system of experiment [4] is P388. Description: Antitumor activity in mice against leukemia P388 cells at 4.5 umol/kg was expressed as ratio of average survival time. The format is functional, Mus musculus. The method, boiled down:
as §1

The test system of experiment [5] is P388. Description: Antitumor activity in mice against leukemia P388 cells at 8.9 uM/kg was expressed as ratio of average survival time. The format is functional, Mus musculus. The method, boiled down:
as §1

The subject of experiment [6] is B16. Description: Antitumor activity in mice against melanoma B16 cells at 34.2 uM/kg was expressed as ratio of average survival time. The format is functional, Mus musculus.
Experiment [7] relates to P388. Description: Antitumor activity in mice against leukemia P388 cells at 8.9 uM/kg. The format is functional, Mus musculus. The procedure, abridged: as §1
In experiment [8] the test system is P388. Description: Antitumor activity in mice against leukemia P388 cells at 17.9 survival time. The format is functional, Mus musculus. The method, boiled down:
as §1

The test system of experiment [9] is B16. Description: Antitumor activity in mice against melanoma B16 cells at 8.6 uM/kg was expressed as ratio of average survival time. The format is functional, Mus musculus.
Experiment [10] deals with L1210. Description: Inhibition of incorporation of tritiated thymidine in the DNA of actively growing L1210 cells. The format is functional, cell-based. As to conditions: Mus musculus. The method, boiled down: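 Actively growing L1210 cells are exposed to the drug, dissolved first in Me₂SO (final Me₂SO 1%). Incorporation of tritiated thymidine into DNA or tritiated uridine into RNA is measured. IC₅₀ is the concentration giving 50% reduction in incorporation.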

Experiment [11] concerns B16. Description: Antitumor activity in mice against melanoma B16 cells at 17.1 uM/kg was expressed as ratio of average survival time. The format is functional, Mus musculus.
The subject of experiment [12] is P388. Description: Antitumor activity in mice against leukemia P388 cells at 17.9 uM/kg. The format is functional, Mus musculus. The procedure, abridged:
as §1

Experiment [13] has as its system P388. Description: Antitumor activity in mice against leukemia P388 cells at 1.3 uM/kg was expressed as ratio of average survival time. The format is functional, Mus musculus.
Experiment [14] deals with P388. Description: Antitumor activity in mice against leukemia P388 cells at 3.4 uM/kg. The format is functional, Mus musculus. The procedure, abridged:
(§2)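 Mouse survival assay run under NCI protocols. Activity is expressed as T/C: average survival time of treated mice over untreated mice × 100. Values are usually the average of two tests. Toxicity is evaluated on day 5. A T/C above 120 is taken as activity.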

Experiment [15] concerns B16. Description: Antitumor activity in mice against melanoma B16 cells at 1.1 uM/kg. The format is functional, Mus musculus. The method, boiled down:
as §2

In experiment [16] the test system is P388. Description: Antitumor activity in mice against leukemia P388 cells at 0.85 uM/kg was expressed as ratio of average survival time. The format is functional, Mus musculus. The method, boiled down:
as §1

The subject of experiment [17] is P388. Description: Antitumor activity in mice against leukemia P388 cells at 1.7 uM/kg was expressed as ratio of average survival time. The format is functional, Mus musculus. The method, boiled down: as §1
Experiment [18] relates to P388. Description: Antitumor activity in mice against leukemia P388 cells at 0.85 uM/kg. The format is functional, Mus musculus. The procedure, abridged:
as §2

Experiment [19] concerns P388. Description: Antitumor activity in mice against leukemia P388 cells at 1.7 uM/kg. The format is functional, Mus musculus. The method, boiled down: as §2
In experiment [20] the test system is B16. Description: Antitumor activity in mice against melanoma B16 cells at 1.1 uM/kg was expressed as ratio of average survival time. The format is functional, Mus musculus.
In experiment [21] the test system is P388. Description: Antitumor activity in mice against leukemia P388 cells at 3.4 uM/kg was expressed as ratio average survival time. The format is functional, Mus musculus. The procedure, abridged: as §1
Experiment [22] relates to B16. Description: Antitumor activity in mice against melanoma B16 cells at 0.55 uM/kg. The format is functional, Mus musculus. The procedure, abridged:
as §2

For experiment [23], the system named is B16. Description: Antitumor activity in mice against melanoma B16 cells at 2.2 uM/kg. The format is functional, Mus musculus. The method, boiled down: as §2
In experiment [24] the test system is P388. Description: Antitumor activity in mice against leukemia P388 cells at 0.43 uM/kg. The format is functional, Mus musculus. The method, boiled down:
as §2

Experiment [25] relates to B16. Description: Antitumor activity in mice against melanoma B16 cells at 2.2 uM/kg was expressed as ratio of average survival time. The format is functional, Mus musculus.
The subject of experiment [26] is B16. Description: Antitumor activity in mice against melanoma B16 cells at 0.55 uM/kg was expressed as ratio of average survival time. The format is functional, Mus musculus.
The test system of experiment [27] is P388. Description: Antitumor activity in mice against leukemia P388 cells at 0.43 survival time. The format is functional, Mus musculus. The procedure, abridged:
as §1

Experiment [28] concerns B16. Description: Antitumor activity in mice against melanoma B16 cells at 0.17 umol/kg was expressed as ratio of average survival time. The format is functional, Mus musculus.
The test system of experiment [29] is P388. Description: Antitumor activity in mice against leukemia P388 cells at 0.05 umol/kg was expressed as ratio of average survival time. The format is functional, Mus musculus. The procedure, abridged:
as §1

In experiment [30] the test system is B16. Description: Antitumor activity in mice against melanoma B16 cells at 0.04 uM/kg was expressed as ratio of average survival time. The format is functional, Mus musculus.
Experiment [31] deals with P388. Description: Antitumor activity in mice against leukemia P388 cells at 0.22 umol/kg was expressed as ratio of average survival time. The format is functional, Mus musculus. The procedure, abridged: as §1
Experiment [32] concerns P388. Description: Antitumor activity in mice against leukemia P388 cells at 0.11 umol/kg was expressed as ratio of average survival time. The format is functional, Mus musculus. The method, boiled down:
as §1

Experiment [33] relates to B16. Description: Antitumor activity in mice against melanoma B16 cells at 0.09 uM/kg. The format is functional, Mus musculus. The method, boiled down:
as §2

Experiment [34] has as its system P388. Description: Antitumor activity in mice against leukemia P388 cells at 0.22 umol/kg. The format is functional, Mus musculus. The procedure, abridged: as §2
For experiment [35], the system named is B16. Description: Antitumor activity in mice against melanoma B16 cells at 0.04 uM/kg. The format is functional, Mus musculus. The method, boiled down:
as §2

The subject of experiment [36] is P388. Description: Antitumor activity in mice against leukemia P388 cells at 0.05 umol/kg. The format is functional, Mus musculus. The procedure, abridged:
as §2

Experiment [37] has as its system B16. Description: Antitumor activity in mice against melanoma B16 cells at 0.16 uM/kg was expressed as ratio of average survival time. The format is functional, Mus musculus.
For experiment [38], the system named is P388. Description: Antitumor activity in mice against leukemia P388 cells at 0.11 umol/kg. The format is functional, Mus musculus. The method, boiled down: as §2
Experiment [39] deals with B16. Description: Antitumor activity in mice against melanoma B16 cells at 0.09 uM/kg was expressed as ratio of average survival time. The format is functional, Mus musculus.
For experiment [40], the system named is P388. Description: Antitumor activity in mice against leukemia P388 cells at 0.86 survival time. The format is functional, Mus musculus. The procedure, abridged:
as §1

Experiment [41] has as its system P388. Description: Antitumor activity in mice against leukemia P388 cells at 1.7 umol/kg. The format is functional, Mus musculus. The procedure, abridged:
as §2

Experiment [42] has as its system P388. Description: Antitumor activity in mice against leukemia P388 cells at 0.86 uM/kg. The format is functional, Mus musculus. The procedure, abridged: as §2
Experiment [43] has as its system P388. Description: Antitumor activity in mice against leukemia P388 cells at 0.21 survival time. The format is functional, Mus musculus. The method, boiled down: as §1
For experiment [44], the system named is P388. Description: Antitumor activity in mice against leukemia P388 cells at 1.7 umol/kg was expressed as ratio of average survival time. The format is functional, Mus musculus. The procedure, abridged: as §1

In the case of `COc1cccc2c1C(=O)c1c(O)c3c(c(O)c1C2=O)C[C@@](O)(C(C)=O)C[C@@H]3O[C@H]1C[C@H](N)[C@H](O)[C@H](C)O1` [DAUNORUBICIN], in experiment [1], the T/C turned out to be 160.

Regarding `CC[n+]1c(-c2ccccc2)c2cc(N)ccc2c2ccc(N)cc21.[Cl-]`, the IC50 (usually the concentration that gives 50% inhibition) in [2] stood at 11 µM; in [10] it was 31 µM. Besides, the T/C in [3] is 10; in experiment [4], 135%; in experiment [5], 150%; in experiment [6], 135%; in experiment [7], 18; in experiment [8] it was 149%. For the same compound, the T/C in experiment [9] was 108%; in [11], 112%; in experiment [12], 24.

With `COc1cccc2c1C(=O)c1c(O)c3c(c(O)c1C2=O)C[C@@](O)(C(=O)CO)C[C@@H]3O[C@H]1C[C@H](N)[C@H](O)[C@H](C)O1` [DOXORUBICIN], the T/C in experiment [13] was 197.

Consider `C[n+]1c(-c2cccc(OCCOCCOc3cccc(-c4c5cc(N)ccc5c5ccc(N)cc5[n+]4C)c3)c2)c2cc(N)ccc2c2ccc(N)cc21.[Br-].[Br-]`, for which the T/C turned out to be 39 in experiment [14]; 127 in experiment [15]; 132% in [16]; 156% in [17]; 37 in experiment [18]; 28 in experiment [19]. The T/C in [20] turned out to be 127%; in [21], 152%; in experiment [22], 109; in experiment [23], 142; in experiment [24] it was 20; in experiment [25], 142%. The values for the T/C in experiment [26] and in [27] were 109% and 124%, respectively. Besides, the IC50 turned out to be 16 µM in [2] and 187 µM in experiment [10].

For the compound `COc1cccc(-c2c3cc(N)ccc3c3ccc(N)cc3[n+]2C)c1`, the figures for the half-inhibitory concentration (IC50) in experiment [2] and in experiment [10] were 10 µM and 25 µM, respectively.

Consider `C[n+]1c(-c2cccc(OCCCCCCCOc3cccc(-c4c5cc(N)ccc5c5ccc(N)cc5[n+]4C)c3)c2)c2cc(N)ccc2c2ccc(N)cc21.[Br-].[Br-]`, for which the T/C came out at 138% in experiment [28]; 120% in experiment [29]; 116% in [30]; 120% in experiment [31]; 126% in experiment [32]; 136 in experiment [33]. The T/C came out at 40 in [34]; 116 in experiment [35]; 5 in experiment [36]; 134% in [37]; 13 in experiment [38]; 136% in [39]. For the same compound, the IC50 came out at 0.6 µM in [2] and 12 µM in experiment [10].

For `C[n+]1c(-c2cccc(OCCCCCCCCCCOc3cccc(-c4c5cc(N)ccc5c5ccc(N)cc5[n+]4C)c3)c2)c2cc(N)ccc2c2ccc(N)cc21.[Cl-].[Cl-]`, the T/C in experiment [40] worked out at 160%; in [41], 33; in [42], 15; in [43] it was 141%; in [44] it was 158%; in experiment [27], 156%. The IC50 was 0.3 µM in experiment [2] and 1.7 µM in experiment [10].
